Measurements gathered from unrelated publications.
Protocols differ between the studies behind these lines.

SMILES | target or system | test | test system | conditions | quantity | value
Oc1c(-n2ccnn2)cnn1-c1cc(N2CCOCC2)ncn1 | – | – | female monkey, plasma | intravenous, 1 mg/kg | clearance | 11.7 mL/min/kg
O=[N+]([O-])c1ccc(-c2nc3cccc(O)c3[nH]2)o1 | CEM-SS | cell growth or viability, resazurin | – | 72 h | CC50 | 90 µM
COc1cccc2c1C(=O)c1c(O)c3c(c(O)c1C2=O)C[C@@](O)(C(=O)CO)C[C@@H]3O[C@H]1C[C@H](N)[C@H](O)[C@H](C)O1 | COLO 205 | cell growth or viability, MTT | – | 48 h | IC50 | 0.5 µM
CCCC(=O)Nc1cccc(NC(=O)c2ccccc2Br)c1 | – | chemical stability | mouse, plasma | 5 µM, 5 h, pH 7.4 | compound remaining | 2%
Nc1nc(-c2ccc(NC(=O)Nc3ccc(-c4c[nH]c(N)n4)c(F)c3)cc2F)c[nH]1 | – | metabolic stability | human, liver microsomes | 5 µM, 1 h, pH 7.4 | compound remaining | > 80%
CCC(=O)C[C@H](O)C[C@@H](C)C[C@H](NC(=O)[C@@H]1C[C@H](C)CN1C(=O)/C=C/[C@@H](C)CC)C(=O)N[C@H](C(=O)NC(C)(C)C(=O)N[C@@H](CC(C)C)C(=O)N[C@@H](CC(C)C)C(=O)NC(C)(C)C(=O)NC(C)(C)C(=O)NCCC(=O)N[C@@H](C)CN(C)C)[C@H](O)C(C)C | L6 | cell growth or viability, resazurin | – | 68 h | IC50 | 0.259 µM
Nc1nc(-c2cc(F)cc(NC(=O)Nc3cc(F)cc(-c4c[nH]c(N)n4)c3)c2)c[nH]1 | – | metabolic stability | human, liver microsomes | 5 µM, 1 h, pH 7.4 | compound remaining | > 80%
CC(=O)c1ccc2c(c1)N(CCCN(C)C)c1ccccc1S2 | CEM-SS | cell growth or viability, XTT | – | 6 days | CC50 | 18 µM
Nc1ccn([C@@H]2CS[C@H](CO)O2)c(=O)n1 | HepG2.2.15 | cell growth or viability, MTT | – | 6 days | CC50 | > 1000 µM
N=C(N)c1ccc(OCCCCCOc2ccc(C(=N)N)cc2)cc1 | L6 | cell growth or viability, resazurin | – | 70 h | IC50 | 7.6 µM
O=C(CCCO)N1N=C(c2c(-c3ccc(Cl)cc3)c3ccccc3[nH]c2=O)CC1c1ccc(Cl)cc1 (stereo not drawn) | – | metabolic stability | human, liver microsomes | 1 µM, 10 min, pH 7.4 | compound remaining | 52%
C=C(C)[C@H](CC=C(C)C)Cc1c(O)cc(O)c2c1O[C@H](c1ccccc1O)CC2=O | COLO 205 | cell growth or viability, MTT | – | 48 h | IC50 | 28.1 µM
